Assay outcomes from PubChem BioAssay.
FN deposit inh: inhibitors of fibronectin matrix deposition, primary screen, AH1F cells, Alexa488-fibronectin fluorescence, plate reader; AH1F fibroblasts, overnight; inhibition, % at 12.6 µM; 0.086% of 350,000 active; AID 743247, 2014;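 active = mean inhibition across replicates of 30% or more, regardless of how many single replicates reach that level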;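 note: positive control wells lacked labelled fibronectin entirely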
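Assay system: AH1F fibroblasts assembling fluorescent fibronectin matrix; Amount: 10000 AH1F cells per well; Buffer or medium: DMEM, 2% serum; Probe or stimulus: Alexa488-fibronectin, 24 nM final in well; Doses: single compound dose, delivered by pin transfer; Incubation: 1 h adhesion, overnight exposure; Measured by: fluorescence 485/525 nm; Read-out: fibronectin deposition inhibition.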
rRNA inh HTS: reduced GFP signal of wild-type E. coli, primary screen, bacterial rRNA inhibitor project, GFP/RFP fluorescence, OD600, single point; E. coli WT GFP vs humanized-ribosome RFP mutants, 24 h; stronger effect = lower value; DMSO median 0, no signal -100; AID 720706, 2013; 1.6% of 350,000 active; GFP signal change (wild-type ribosome), % (concentration not given with the values);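 active = significant combined selectivity score with lowered wild-type GFP, culture density cut under 30%, mutant RFP and density less affected; inactive = any of these conditions unmet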
FGF22 binding: binders of human FGF22 protein, primary screen, FGF22 synaptogenesis inhibitor project, biophysical, thermal shift, single point; Fibroblast growth factor 22 (Homo sapiens), Q9HCT0; recombinant FGF22 thermal shift, SYPRO orange fluorescence; percent of sucrose octasulfate shift, DMSO zero; activity (Tm shift, normalised), % at 9.99 µM; 1.5% of 340,000 active;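 active = mean Tm shift, scaled 0 neutral to 100 positive control, at about 1.3% or above, every replicate too, limit read from the data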
Target sequence (Q9HCT0 whole entry, looked up): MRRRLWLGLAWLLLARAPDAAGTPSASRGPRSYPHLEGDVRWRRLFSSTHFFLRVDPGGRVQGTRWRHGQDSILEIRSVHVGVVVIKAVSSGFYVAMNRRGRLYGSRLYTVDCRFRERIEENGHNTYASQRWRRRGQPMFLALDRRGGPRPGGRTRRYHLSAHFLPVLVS
SIRT5 block: SIRT5 desuccinylase inhibitors, primary screen, biochemical, fluorescence imaging, single point, set 5 | NAD-dependent protein deacylase sirtuin-5, mitochondrial (Homo sapiens), Q9NXA8 | inhibition, % at 15 µM | 1.1% of 330,000 active | AID 652115, 2013 | Purified SirT5, succinyl-peptide AMC, trypsin-coupled fluorescence; in the data active = inhibition above about 15%
Target sequence (Q9NXA8 whole entry, looked up): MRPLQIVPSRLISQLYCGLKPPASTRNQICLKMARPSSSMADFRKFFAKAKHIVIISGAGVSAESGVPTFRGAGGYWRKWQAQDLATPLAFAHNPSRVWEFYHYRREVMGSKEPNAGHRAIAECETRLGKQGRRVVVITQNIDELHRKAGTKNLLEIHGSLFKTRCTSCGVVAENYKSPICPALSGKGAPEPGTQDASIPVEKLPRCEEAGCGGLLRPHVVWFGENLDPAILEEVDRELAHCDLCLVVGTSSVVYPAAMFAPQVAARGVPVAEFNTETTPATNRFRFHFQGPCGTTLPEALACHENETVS
Statin myotox sup: suppressors of statin myotoxicity in C2C12 myotubes, primary screen, cell-based, single point, plate reader; C2C12 myotubes + simvastatin, ATP luminescence, 48 h; scaled: DMSO 0, geranylgeraniol control 100; 0.78% of 330,000 active; AID 602340, 2012; rescue of ATP level, % at 7.49 µM;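 active = mean ATP rescue above about 67%, or every replicate alone reaching that limit, limit read from the data, passing the limit was not always enough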;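 note: myotubes were challenged with 10 µM simvastatin during compound exposure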
E-selectin induc: E-selectin induction in HUVECs, primary screen, imaging, HUVEC, immunofluorescence imaging, single point | 0.37% of 260,000 active | P16581 | normalized: neutral wells 0, TNF-alpha wells 100 | AID 686992, 2013 | activation, % at 7.58 µM;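 active = mean E-selectin-positive cell signal at least 10% of the positive control, reached in at least 60% of replicates, without over 20% cell loss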
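System: HUVEC / Compound: single concentration / Signal: immunofluorescence imaging / Read-out: percent E-selectin-positive cells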
An asterisk follows results filed as active. Only some compounds are listed: those with a hit (about 4% of all), similar ones and a draw of the others.

What do the screens show for `Cn1nc(-c2ccc(Cl)cc2)cc1NC(=O)Nc1ccccc1`?
FN deposit inh: 7; rRNA inh HTS: -44*; FGF22 binding: 0; SIRT5 block: -6; Statin myotox sup: -5; E-selectin induc: 0

What do the screens show for `C[C@@H]1CCCCO[C@H](CN(C)S(=O)(=O)c2ccccc2)[C@H](C)CN([C@H](C)CO)C(=O)c2cc(NS(=O)(=O)c3ccc(F)cc3)ccc2O1`?
FN deposit inh: 11; rRNA inh HTS: -4; FGF22 binding: 0; SIRT5 block: 9; E-selectin induc: 1

Results for CC(Oc1cc2oc(=O)c3c(c2cc1Cl)CCCC3)C(=O)NCC1CCC(C(=O)O)CC1 (centres undefined) ?
FN deposit inh: -13; rRNA inh HTS: -14; FGF22 binding: 0; SIRT5 block: 0; Statin myotox sup: -4; E-selectin induc: 87*

How did CC(C)CC#Cc1cnc2c(c1)C(=O)N([C@@H](C)CO)C[C@@H](C)[C@H](CN(C)C(=O)c1cnccn1)O2 do in these assays?
FN deposit inh: -5; rRNA inh HTS: 2; FGF22 binding: 0; SIRT5 block: -3; Statin myotox sup: 36; E-selectin induc: 4

How did O=C(COC(=O)CNC(=O)c1ccc(Cl)cc1Cl)NC1CC1 do in these assays?
FN deposit inh: -5; rRNA inh HTS: -2; FGF22 binding: 43*; Statin myotox sup: 1; E-selectin induc: 0

What do the screens show for `CN(C)C(=O)c1ccc(-c2ccc([C@H]3[C@H](CO)N4C(=O)CN(C(=O)CC5CC5)C[C@@H]34)cc2)cc1`?
FN deposit inh: 0; rRNA inh HTS: -1; FGF22 binding: 0; SIRT5 block: -3; E-selectin induc: 0

Results for C[C@H](CO)N1C[C@H](C)[C@H](CN(C)Cc2ccc(Oc3ccccc3)cc2)Oc2ccc(NC(=O)CCCCCC(=O)Nc3ccccc3N)cc2CC1=O ?
rRNA inh HTS: -5; FGF22 binding: 0; SIRT5 block: 30*; Statin myotox sup: -7; E-selectin induc: 50*

Results for C[C@H](CO)N1C[C@H](C)[C@@H](CN(C)Cc2ccc(-c3ccccc3)cc2)Oc2ccc(NS(=O)(=O)c3ccccc3)cc2CC1=O ?
rRNA inh HTS: 3; FGF22 binding: -1; SIRT5 block: 18*; Statin myotox sup: -6; E-selectin induc: 0

What do the screens show for `CCOc1ccccc1-n1nnnc1SCC(=O)NC(=O)NCc1ccco1`?
FN deposit inh: 2; Statin myotox sup: -5; E-selectin induc: 0

How did COC(=O)c1ccc(NC(=S)NN2CCCCC2c2cccnc2)cc1 (centres undefined) do in these assays?
FN deposit inh: 7; rRNA inh HTS: -27*; FGF22 binding: 0; SIRT5 block: -5; Statin myotox sup: -4; E-selectin induc: 0

What do the screens show for `CCO[C@@H]1OC(C(=O)NCc2nc3ccccc3[nH]2)=C[C@H](c2csc3ccccc23)[C@H]1CCCO`?
FN deposit inh: 2; rRNA inh HTS: -18; FGF22 binding: 0; SIRT5 block: 31*; Statin myotox sup: 8; E-selectin induc: 0

Results for COc1ccccc1-c1cn(CC[C@@H]2CC[C@H](NC(=O)NC(C)C)[C@H](CO)O2)nn1 ?
FN deposit inh: 0; rRNA inh HTS: -2; FGF22 binding: 0; SIRT5 block: -4; Statin myotox sup: -2; E-selectin induc: 1

What do the screens show for `O=C(c1ccc2c(c1)OCO2)N1CC(=O)N2[C@@H](CO)[C@@H](c3ccc(C#CCC4CCCC4)cc3)[C@@H]2C1`?
rRNA inh HTS: -11; FGF22 binding: -1; SIRT5 block: 11; E-selectin induc: 3

How did C[C@H]1CN([C@@H](C)CO)S(=O)(=O)c2ccc(-c3ccc(C#N)cc3)cc2O[C@@H]1CN(C)Cc1cccc(F)c1 do in these assays?
rRNA inh HTS: -6; FGF22 binding: 0; SIRT5 block: 16*; Statin myotox sup: -39; E-selectin induc: 0

Results for C[C@H](CO)N1C[C@H](C)[C@@H](CN(C)C(=O)Nc2ccc(C(F)(F)F)cc2)Oc2ccc(NS(C)(=O)=O)cc2CC1=O ?
rRNA inh HTS: 2; SIRT5 block: -4; Statin myotox sup: 3

How did CCC(CO)NC(=O)c1ccccc1C(F)(F)F (centres undefined) do in these assays?
FN deposit inh: 1; rRNA inh HTS: 7; FGF22 binding: 0; SIRT5 block: 23*; E-selectin induc: 5

How did C[C@@H]1CN([C@H](C)CO)C(=O)Cc2cc(NS(C)(=O)=O)ccc2O[C@@H]1CN(C)C(=O)Nc1ccccc1 do in these assays?
FN deposit inh: 0; rRNA inh HTS: 1; FGF22 binding: 0; SIRT5 block: -1; Statin myotox sup: 5; E-selectin induc: 14

How did Cc1noc(C)c1S(=O)(=O)N(C)C[C@H]1OCCCC[C@H](C)Oc2ccc(NC(=O)Cc3ccccc3)cc2C(=O)N([C@H](C)CO)C[C@H]1C do in these assays?
rRNA inh HTS: 1; FGF22 binding: -1; SIRT5 block: -3; E-selectin induc: 0

What do the screens show for `CCCCCCCCCCCCCCCCCCNc1ccn(C2OC(COP(=O)(O)OCC3OC(n4cc(F)c(=O)[nH]c4=O)CC3O)C(O)C2O)c(=O)n1` (centres undefined)?
FN deposit inh: 3; rRNA inh HTS: 6; SIRT5 block: 35*; E-selectin induc: 3

What do the screens show for `S=C(NCc1ccccc1)NC1CCCc2ccccc21` (centres undefined)?
rRNA inh HTS: -50; FGF22 binding: 0; SIRT5 block: 112*

Results for C[C@H]1CN([C@@H](C)CO)C(=O)c2cccc(NS(C)(=O)=O)c2O[C@H]1CN(C)Cc1ccccc1 ?
rRNA inh HTS: 1; FGF22 binding: 0; SIRT5 block: 15*; Statin myotox sup: 27; E-selectin induc: 0

How did Oc1c(CN2CCCCC2)ccc2cccnc12 do in these assays?
FN deposit inh: -2; rRNA inh HTS: -13*; FGF22 binding: -1; SIRT5 block: -4; Statin myotox sup: -24; E-selectin induc: 0

Results for COc1ccc(-c2nc(C#N)c(N3CCCCC3)o2)cc1 ?
FN deposit inh: -7; rRNA inh HTS: -27; FGF22 binding: 0; SIRT5 block: -13; Statin myotox sup: -6

How did COc1ccc(CNC(=O)C(=O)NCc2ccncc2)cc1 do in these assays?
rRNA inh HTS: -1; FGF22 binding: 0; SIRT5 block: -6

Results for C[C@H](CO)N1C[C@H](C)[C@@H](CN(C)CC2CCCCC2)Oc2ccc(NC(=O)Nc3ccc4c(c3)OCO4)cc2CC1=O ?
rRNA inh HTS: 1; FGF22 binding: 0; SIRT5 block: 16*; Statin myotox sup: -13; E-selectin induc: 0

What do the screens show for `Cc1noc(C)c1S(=O)(=O)Nc1ccc2c(c1)C(=O)N([C@H](C)CO)C[C@@H](C)[C@@H](CN(C)S(=O)(=O)c1ccc(Cl)cc1)OCCCC[C@H](C)O2`?
FN deposit inh: 2; rRNA inh HTS: 1; FGF22 binding: -1; SIRT5 block: 8; Statin myotox sup: 101*

How did O=C(/C=C/c1ccc(F)cc1)N1CCc2ccccc2C1 do in these assays?
FN deposit inh: 7; rRNA inh HTS: -9; FGF22 binding: 0; SIRT5 block: 1; Statin myotox sup: 7; E-selectin induc: 6
